The text below walks through data of ChEMBL document CHEMBL1144120, “In vitro evaluation of antifungal properties of phenylpropanoids and related compounds acting against dermatophytes” (1999).

One may read the MIC as the lowest concentration found to suppress growth.

Assay [1] relates to Trichophyton mentagrophytes. Briefly: Antifungal activity against Trichophyton mentagrophytes ATCC 9972 up to 50 ug/mL by agar dilution method. Format: functional, organism-based. In outline: (§1)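 Dermatophytes were tested by agar dilution on Sabouraud chloramphenicol agar in 96-well plates. DMSO stock solutions were serially two-fold diluted into the medium to give final concentrations of 0.10–50 µg/mL, with DMSO not exceeding 2%. Each well received 5 µL of spore suspension.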

Assay [2] has as its system Trichophyton rubrum. Briefly: Antifungal activity against Trichophyton rubrum C 113 up to 50 ug/mL by agar dilution method. Format: functional, organism-based. In outline:
as §1
On the technique in general: In agar dilution, organisms are placed on agar that contains the substance at set levels.

The test system of assay [3] is Epidermophyton floccosum. Briefly: Antifungal activity against Epidermophyton floccosum C 114 up to 50 ug/mL by agar dilution method. Format: functional, organism-based. In outline: as §1
The test system of assay [4] is Nannizzia gypsea. Nature of the assay: Antifungal activity against Microsporum gypseum C 115 by agar dilution method. It is filed as functional. In outline: as §1
The subject of assay [5] is Trichophyton mentagrophytes. Briefly: Antifungal activity against Trichophyton mentagrophytes ATCC by agar dilution method. Format: functional. In outline: as §1
The test system of assay [6] is Trichophyton rubrum. Nature of the assay: Antifungal activity against Trichophyton rubrum C 113 by agar dilution method. Format: functional. In short, it runs like this: as §1
In assay [7] the test system is Epidermophyton floccosum. Briefly: Antifungal activity against Epidermophyton floccosum C 114 by agar dilution method. Format: functional. In outline: as §1
The subject of another assay is Candida albicans. Nature of the assay: Antifungal activity against Candida albicans ATCC 10231 by agar dilution method. It is filed as functional, organism-based. In short, it runs like this:
(§2)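 Sabouraud chloramphenicol agar dilution in 96-well plates. Strains were grown on Sabouraud chloramphenicol agar slants for 48 h at 30 °C and suspended in sterile distilled water, adjusted to 10^6 viable cells/mL. DMSO stocks were serially two-fold diluted into the agar to give 0.10–50 µg/mL, with DMSO ≤2% final. 5 µL inoculum per well; incubated 24, 48 or 72 h at 30 °C per control growth; MIC recorded.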

Another assay relates to Saccharomyces cerevisiae. Nature of the assay: Antifungal activity against Saccharomyces cerevisiae ATCC 9763 by agar dilution method. Format: functional, organism-based. In outline: as §2
Another assay deals with Cryptococcus neoformans. Briefly: Antifungal activity against Cryptococcus neoformans ATCC 32264 by agar dilution method. Format: functional, organism-based. In outline:
as §2

The next assay relates to Aspergillus flavus. Briefly: Antifungal activity against Aspergillus flavus ATCC 9170 by agar dilution method. Format: functional, organism-based. In short, it runs like this: as §2
The test system of the next assay is Aspergillus fumigatus. Briefly: Antifungal activity against Aspergillus fumigatus ATCC 26934 by agar dilution method. It is filed as functional, organism-based. In short, it runs like this: as §2
In a further assay the test system is Aspergillus niger. Briefly: Antifungal activity against Aspergillus niger ATCC 9029 by agar dilution method. It is filed as functional, organism-based. In outline:
as §2

Assay [8] concerns Microsporum canis. Briefly: Antifungal activity against Microsporum canis C 112 by agar dilution method. It is filed as functional. In outline: as §1
Assay [9] has as its system Microsporum canis. Briefly: Antifungal activity against Microsporum canis C 112 up to 50 ug/mL by agar dilution method. It is filed as functional, organism-based. In short, it runs like this: as §1
Assay [10] has as its system Nannizzia gypsea. Briefly: Antifungal activity against Microsporum gypseum C 115 up to 50 ug/mL by agar dilution method. It is filed as functional, organism-based. In outline: as §1

In brackets after ≈: the same amount, converted by molar mass. Activity calls are given as the source filed them. The calls are words filed in the database; no cut-off is given here.

For the compound `CC(Cl)C(=O)c1ccc2c(c1)OCO2` (stereo not given), the outcome (in [1]; with Trichophyton rubrum [2]; in the assay with Epidermophyton floccosum [3]; in the assay on Candida albicans; with Saccharomyces cerevisiae; with Cryptococcus neoformans) was inactive. Besides, the outcome with Aspergillus flavus, in the assay with Aspergillus fumigatus, with Aspergillus niger, in the assay with Microsporum canis [9] and in the assay on Nannizzia gypsea [10] was inactive. The minimum inhibitory concentration (MIC) in the assay on Nannizzia gypsea [4] amounted to 12.5 µg/mL (≈ 58.8 µM); in assay [5] it was 25 µg/mL (≈ 118 µM); in the assay with Trichophyton rubrum [6] it was 10 µg/mL (≈ 47 µM); in the assay with Epidermophyton floccosum [7], 6.25 µg/mL (≈ 29.4 µM); in the assay with Microsporum canis [8], 12.5 µg/mL (≈ 58.8 µM).
Turning to `CCC(O)c1ccc(OC)c(OC)c1` (stereo not given), the outcome (in assay [1]; in the assay with Trichophyton rubrum [2]; in the assay with Epidermophyton floccosum [3]; in the assay on Candida albicans; in the assay with Saccharomyces cerevisiae; with Cryptococcus neoformans) was inactive. Further, the result with Aspergillus flavus, with Aspergillus fumigatus, with Aspergillus niger, in the assay with Microsporum canis [9] and in the assay with Nannizzia gypsea [10] was inactive. The minimum inhibitory concentration (MIC) in the assay with Nannizzia gypsea [4] is greater than 50 µg/mL; in [5] it was greater than 50 µg/mL; in the assay with Trichophyton rubrum [6], greater than 50 µg/mL; against Epidermophyton floccosum [7] it was 50 µg/mL (≈ 255 µM); against Microsporum canis [8] it was greater than 50 µg/mL.
In the case of `CC(C)C(=O)c1ccc2ccccc2c1`, the outcome (in assay [1]; in the assay on Trichophyton rubrum [2]; in the assay on Epidermophyton floccosum [3]; in the assay with Candida albicans; in the assay on Saccharomyces cerevisiae; in the assay on Cryptococcus neoformans) was inactive. Moreover, the outcome in the assay on Aspergillus flavus, in the assay on Aspergillus fumigatus, in the assay on Aspergillus niger, with Microsporum canis [9] and in the assay with Nannizzia gypsea [10] was inactive. For the same compound, the minimum inhibitory concentration (MIC) with Nannizzia gypsea [4] was 25 µg/mL (≈ 126 µM); in [5], 25 µg/mL (≈ 126 µM); against Trichophyton rubrum [6] it was greater than 50 µg/mL; against Epidermophyton floccosum [7], 40 µg/mL (≈ 202 µM); with Microsporum canis [8] it was 40 µg/mL (≈ 202 µM).
As to `CCC(=O)c1ccc(OC)c(OC)c1`, the result (in assay [1]; with Trichophyton rubrum [2]; with Epidermophyton floccosum [3]; with Candida albicans; with Saccharomyces cerevisiae; with Cryptococcus neoformans) was inactive. The result in the assay with Aspergillus flavus, in the assay with Aspergillus fumigatus, in the assay with Aspergillus niger, in the assay with Microsporum canis [9] and in the assay with Nannizzia gypsea [10] was inactive. The MIC against Nannizzia gypsea [4] is greater than 50 µg/mL; in assay [5], greater than 50 µg/mL; in the assay on Trichophyton rubrum [6] it was greater than 50 µg/mL; in the assay with Epidermophyton floccosum [7], 50 µg/mL (≈ 257 µM); against Microsporum canis [8], greater than 50 µg/mL.
With `C=CCc1cc(OC)c(OC)c(OC)c1`, the result (in assay [1]; in the assay with Trichophyton rubrum [2]; with Epidermophyton floccosum [3]; with Candida albicans; with Saccharomyces cerevisiae; with Cryptococcus neoformans) was inactive. Besides, the outcome with Aspergillus flavus, in the assay on Aspergillus fumigatus, in the assay with Aspergillus niger, in the assay on Microsporum canis [9] and in the assay on Nannizzia gypsea [10] was inactive. The MIC (against Nannizzia gypsea [4]; in assay [5]; in the assay with Trichophyton rubrum [6]; in the assay with Epidermophyton floccosum [7]; against Microsporum canis [8]) was greater than 50 µg/mL in each case.
For the compound `CCC(O)c1ccc2ccccc2c1` (stereo not given), the outcome (in assay [1]; in the assay on Trichophyton rubrum [2]; in the assay with Epidermophyton floccosum [3]; with Candida albicans; in the assay with Saccharomyces cerevisiae; with Cryptococcus neoformans) was inactive. Besides, the outcome in the assay on Aspergillus flavus, with Aspergillus fumigatus, with Aspergillus niger, in the assay with Microsporum canis [9] and in the assay on Nannizzia gypsea [10] was inactive. Further, the MIC with Nannizzia gypsea [4] is 40 µg/mL (≈ 215 µM); in assay [5], 25 µg/mL (≈ 134 µM); with Trichophyton rubrum [6], 40 µg/mL (≈ 215 µM); in the assay with Epidermophyton floccosum [7] it was 40 µg/mL (≈ 215 µM); against Microsporum canis [8], 50 µg/mL (≈ 268 µM).
On to `CC(C)(C)C(=O)c1ccccc1`, for which the outcome (in [1]; in the assay on Trichophyton rubrum [2]; with Epidermophyton floccosum [3]; with Candida albicans; in the assay with Saccharomyces cerevisiae; in the assay on Cryptococcus neoformans) was inactive. The outcome in the assay with Aspergillus flavus, in the assay with Aspergillus fumigatus, in the assay with Aspergillus niger, in the assay with Microsporum canis [9] and in the assay with Nannizzia gypsea [10] was inactive. The minimal inhibitory concentration (MIC) is greater than 50 µg/mL against Nannizzia gypsea [4]; greater than 50 µg/mL in assay [5]; greater than 50 µg/mL in the assay on Trichophyton rubrum [6]; 50 µg/mL (≈ 308 µM) with Epidermophyton floccosum [7]; greater than 50 µg/mL with Microsporum canis [8].
With `C/C=C\c1ccc(O)c(OC)c1` [ISOEUGENOL], the outcome (in [1]; in the assay with Trichophyton rubrum [2]; in the assay with Epidermophyton floccosum [3]; with Candida albicans; with Saccharomyces cerevisiae; in the assay with Cryptococcus neoformans) was inactive. The outcome in the assay with Aspergillus flavus, in the assay with Aspergillus fumigatus, in the assay on Aspergillus niger, in the assay with Microsporum canis [9] and in the assay on Nannizzia gypsea [10] was inactive. Also, the MIC (against Nannizzia gypsea [4]; in assay [5]; against Trichophyton rubrum [6]; in the assay with Epidermophyton floccosum [7]; against Microsporum canis [8]) was greater than 50 µg/mL throughout.
For the compound `CCC(=O)c1ccc2ccccc2c1`, the result (in [1]; in the assay with Trichophyton rubrum [2]; in the assay on Epidermophyton floccosum [3]; with Candida albicans; in the assay with Saccharomyces cerevisiae; in the assay on Cryptococcus neoformans) was inactive. The outcome in the assay with Aspergillus flavus, with Aspergillus fumigatus, in the assay on Aspergillus niger, with Microsporum canis [9] and in the assay on Nannizzia gypsea [10] was inactive. The MIC was 40 µg/mL (≈ 217 µM) with Nannizzia gypsea [4]; 25 µg/mL (≈ 136 µM) in [5]; 40 µg/mL (≈ 217 µM) with Trichophyton rubrum [6]; 40 µg/mL (≈ 217 µM) in the assay on Epidermophyton floccosum [7]; 50 µg/mL (≈ 271 µM) in the assay with Microsporum canis [8].
For the compound `COc1ccc([C@H](O)[C@H](C)Br)cc1OC`, the outcome (in [1]; with Trichophyton rubrum [2]; in the assay with Epidermophyton floccosum [3]; with Candida albicans; in the assay on Saccharomyces cerevisiae; in the assay with Cryptococcus neoformans) was inactive. For the same compound, the outcome in the assay on Aspergillus flavus, in the assay on Aspergillus fumigatus, in the assay with Aspergillus niger, in the assay with Microsporum canis [9] and in the assay with Nannizzia gypsea [10] was inactive. Further, the MIC is greater than 50 µg/mL in the assay on Nannizzia gypsea [4]; greater than 50 µg/mL in assay [5]; greater than 50 µg/mL in the assay with Trichophyton rubrum [6]; 50 µg/mL (≈ 182 µM) against Epidermophyton floccosum [7]; greater than 50 µg/mL against Microsporum canis [8].
